Results as given in ChEMBL document CHEMBL1122902, “Synthesis of the antileukemic agents 5,10-dideazaaminopterin and 5,10-dideaza-5,6,7,8-tetrahydroaminopterin” (J Med Chem, 1985).

Columns and labels:
[1] = biological target: T1, Folylpolyglutamate synthase, mitochondrial (Mus musculus) (UniProt P48760); test: Activity (relative Vmax) was evaluated in vitro by purified mouse liver folate polyglutamate synthetase (FPGS).
T1 sequence (whole entry): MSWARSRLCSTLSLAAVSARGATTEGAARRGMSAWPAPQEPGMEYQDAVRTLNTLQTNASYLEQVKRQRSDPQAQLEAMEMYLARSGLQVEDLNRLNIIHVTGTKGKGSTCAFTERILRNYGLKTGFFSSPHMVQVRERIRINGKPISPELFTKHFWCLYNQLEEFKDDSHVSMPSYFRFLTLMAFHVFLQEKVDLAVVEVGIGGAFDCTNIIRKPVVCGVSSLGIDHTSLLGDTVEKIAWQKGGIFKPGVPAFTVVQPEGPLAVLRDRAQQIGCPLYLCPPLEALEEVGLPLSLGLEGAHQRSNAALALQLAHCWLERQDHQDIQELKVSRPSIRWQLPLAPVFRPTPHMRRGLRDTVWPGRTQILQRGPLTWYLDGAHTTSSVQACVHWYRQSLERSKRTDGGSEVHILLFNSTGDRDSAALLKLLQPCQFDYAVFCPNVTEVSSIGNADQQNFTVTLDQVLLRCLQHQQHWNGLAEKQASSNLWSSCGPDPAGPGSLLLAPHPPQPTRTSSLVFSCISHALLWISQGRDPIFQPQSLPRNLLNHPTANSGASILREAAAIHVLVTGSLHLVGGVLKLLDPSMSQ
Procedure, shortened: (§1)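 Full saturation curves used duplicate assays at each of six concentrations, usually spanning 0.2–3 apparent Km. Kinetic values were derived by the Cleland method. Each value is expressed as a proportion of the PteGlu value from saturation curves run in the same experiment.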

[2] = biological target: T1, Folylpolyglutamate synthase, mitochondrial (Mus musculus); test: Activity (relative Km ) was evaluated in vitro by purified mouse liver folate polyglutamate synthetase (FPGS).; procedure, shortened: as §1
Mus musculus [3] = organism: Mus musculus; test: (§2) Inhibitory concentration against the growth of L1210 murine leukemia cells in tissue culture.; format: functional, cell-based
Thymidylate synthase = biological target: T2, Thymidylate synthase (Lactobacillus casei, UniProt P00469); test: In vitro inhibitory concentration against Lactobacillus casei thymidylate synthetase; design: species or system Lacticaseibacillus casei
T2 sequence (P00469 whole entry): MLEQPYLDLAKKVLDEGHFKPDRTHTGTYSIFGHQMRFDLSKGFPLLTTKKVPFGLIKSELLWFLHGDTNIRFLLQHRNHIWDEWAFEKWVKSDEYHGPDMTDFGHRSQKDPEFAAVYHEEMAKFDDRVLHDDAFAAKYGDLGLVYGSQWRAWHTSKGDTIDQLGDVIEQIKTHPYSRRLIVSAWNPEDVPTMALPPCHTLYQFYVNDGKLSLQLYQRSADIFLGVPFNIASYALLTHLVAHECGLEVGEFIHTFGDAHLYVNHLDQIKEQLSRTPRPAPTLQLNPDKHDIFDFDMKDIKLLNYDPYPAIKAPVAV

L1210 [4] = test: as §2; format: functional, cell-based; settings: Mus musculus
Mus musculus [5] = test: (§3) In vivo activity(%ILS) at optimal dose of 4 mg/kg, by intraperitoneal administration in BDF1 mice against L1210 leukemia cells; format: functional; settings: L1210, ip
[6] = biological target: T1, Folylpolyglutamate synthase, mitochondrial (Mus musculus); test: Activity (relative Km) was evaluated in vitro by purified mouse liver folate polyglutamate synthetase (FPGS).
Procedure, shortened: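 Partially purified mouse liver FPGS incubated with each substrate for 1 h at 37 °C. Full saturation curves were run in duplicate at six concentrations, usually 0.2–3 apparent Km, and products were isolated. Kinetic constants came from Cleland analysis. Km is expressed relative to PteGlu, taken from saturation curves run in the same experiment.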

Mus musculus [7] = test: In vivo activity (survivors) at optimal dose of 4mg/kg, by intraperitoneal administration in BDF1 mice against L1210 leukemia cells; […] given as 4/21; format: functional
Mus musculus [8] = test: In vivo activity(%ILS) at optimal dose of 1 mg/kg, by intraperitoneal administration in BDF1 mice against L1210 leukemia cells; format: functional; settings: L1210, ip
Mus musculus [9] = test: In vivo activity (survivors) at optimal dose of 1 mg/kg, by intraperitoneal administration in BDF1 mice against L1210 leukemia cells; […] given as 5/22; format: functional
L1210 [10] = test: as §2; settings: Mus musculus
L1210 [11] = test: as §3; format: functional; settings: Mus musculus, L1210, ip
Mus musculus [12] = test: In vivo activity (survivors) at optimal dose of 4 mg/kg, by intraperitoneal administration in BDF1 mice against L1210 leukemia cells; […] given as 0/10; format: functional

| Structure (SMILES) | Relative Vmax [1] | Relative Km [2] | IC50 (Thymidylate synthase) | IC50 (L1210 [4]) | other results |
| --- | --- | --- | --- | --- | --- |
| Nc1nc(=O)c2nc(CNc3ccc(C(=O)N[C@@H](CCC(=O)O)C(=O)O)cc3)cnc2[nH]1 | 1 |  |  |  | Km app [2]: 1 rel |
| Nc1nc(O)c2cc(CCc3ccc(C(=O)N[C@@H](CCC(=O)O)C(=O)O)cc3)cnc2n1 | 0.9 | 0.68 |  |  | IC50 (Mus musculus [3]): > 100 µM |
| Nc1nc2ncc(CCc3ccc(C(=O)N[C@@H](CCC(=O)O)C(=O)O)cc3)cc2c(=O)[nH]1 |  |  | 77 µM |  |  |
| Nc1nc(N)c2nc(CNc3ccc(C(=O)N[C@@H](CCC(=O)O)C(=O)O)cc3)cnc2n1 [AMINOPTERIN] | 1.5 | 0.21 |  | 0.0021 µM |  |
| Nc1nc(N)c2cc(CCc3ccc(C(=O)NC(CCC(=O)O)C(=O)O)cc3)cnc2n1 (stereo not given) | 0.35 |  | 92 µM | 0.017 µM | ILS at 4 mg/kg (Mus musculus [5]): 130%; Relative Km [6]: 0.86; Survivors (Mus musculus [7]): 4 |
| Nc1nc(O)c2c(n1)NCC(CNc1ccc(C(=O)N[C@@H](CCC(=O)O)C(=O)O)cc1)N2 (stereo not given in full) | 1.31 | 0.051 |  |  |  |
| Nc1nc(N)c2c(n1)NCC(CCc1ccc(C(=O)NC(CCC(=O)O)C(=O)O)cc1)C2 (stereo not given) | 1.61 | 0.23 | 920 µM | 0.0033 µM | ILS at 1 mg/kg (Mus musculus [8]): 111%; Survivors (Mus musculus [9]): 5 |
| Nc1nc(O)c2c(n1)NCC(CCc1ccc(C(=O)NC(CCC(=O)O)C(=O)O)cc1)C2 (stereo not given) | 1.24 | 0.05 | > 1000 µM |  | IC50 (Mus musculus [3]): 0.059 µM |
| CN(Cc1cnc2nc(N)nc(N)c2n1)c1ccc(C(=O)N[C@@H](CCC(=O)O)C(=O)O)cc1 [METHOTREXATE] |  |  |  |  | IC50 (L1210 [10]): 0.01 µM; ILS at 4 mg/kg (L1210 [11]): 85%; Survivors (Mus musculus [12]): 0 |
